Bioassay records: PubChem, The Scripps Research Institute Molecular Screening Center
Shown are actives, neighbours in structure and some others; about 2.2% of the full set was active somewhere.
NR2E3 ag-1: NR2E3 agonists in two-hybrid cells, primary screen, cell-based, luminescence, CHO-S, Gal4-NCOR/VP16-NR2E3; luciferase; actives 0.35% (n = 360,000); inhibition of corepressor binding, % at 3.98 µM;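 active = inhibition above the mean of all tested compounds plus 3 SD, cut at about 70% in these data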;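 note: 0% = DMSO with NR2E3 transfected cells and 100% = cells lacking NR2E3 construct; higher means lower luciferase signal from less NR2E3 corepressor binding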
Target sequence (Q9Y5X4 whole entry, looked up, the tested form may be a part): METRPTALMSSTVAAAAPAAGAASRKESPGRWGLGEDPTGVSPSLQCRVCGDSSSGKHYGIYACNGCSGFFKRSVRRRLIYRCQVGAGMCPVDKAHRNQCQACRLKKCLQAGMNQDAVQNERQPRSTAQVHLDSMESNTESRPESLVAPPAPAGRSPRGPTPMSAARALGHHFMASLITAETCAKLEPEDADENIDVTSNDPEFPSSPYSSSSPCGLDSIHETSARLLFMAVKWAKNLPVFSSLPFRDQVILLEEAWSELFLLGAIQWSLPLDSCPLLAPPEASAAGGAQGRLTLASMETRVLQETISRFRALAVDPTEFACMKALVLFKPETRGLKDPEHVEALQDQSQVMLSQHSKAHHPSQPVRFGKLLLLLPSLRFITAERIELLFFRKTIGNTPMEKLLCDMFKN
GalR3 antag: GalR3 antagonists in HEK293 cells, primary screen, cell-based, fluorescence readout | actives 0.44% (n = 360,000) | HEK293 GalR3-CNG cAMP membrane potential fluorescence; galR3 body fused to GalR1 C-terminus | AID 651719, 2012 | inhibition, % at 3 µM;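 active = inhibition above the screen-wide average plus 3 SD, cut at about 13% in these data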;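 note: forskolin and galanin both at EC90 stimulate the cells; cAMP rise reported by CNG channel membrane potential dye signal; 0% = forskolin plus galanin with DMSO and 100% = forskolin alone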
NR2E3 ag-2: inhibitors of NR2E3-RetCOR corepressor binding, primary screen, NR2E3 agonist project, biochemical, TR-FRET, GST-NR2E3, biotin-RetCOR. Photoreceptor-specific nuclear receptor (Homo sapiens), Q9Y5X4. 1536-well. inhibition of corepressor binding, % at 4.78 µM. actives 0.12% (n = 320,000);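 active = percent inhibition above the cutoff of mean plus 3 SD of all tested compounds, set per screening campaign, cut at about 20% in these data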;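 note: 0% = DMSO wells and 100% = biotin wells as full block of FRET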
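System: GST-tagged NR2E3 plus biotinylated RetCOR corepressor; Amount: 1.35 nM GST-tagged NR2E3 final; Dosing: single nominal compound dose of 4.8 µM; Schedule: 5 h incubation at 4 °C; Technique: TR-FRET with europium anti-GST and streptavidin-D2, 340 nm excitation; Controls: biotin wells as high control, 0.6% DMSO wells as low control.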
SMARCA2 act: SMARCA2 (BRM) function activators, primary screen, cell-based, luminescence, high throughput. MG213 cells, MMTV-luciferase reporter, dexamethasone, overnight. activation, % at 9.1 µM. actives 1% (n = 370,000). AID 652017, 2013; in the data active = activation above about 7.8%;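 note: 0% = vehicle wells and 100% = reference activator wells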
COUP-TFII inh: NR2F2 transcriptional activity inhibitors, primary screen, cell-based, luciferase reporter, HEK293T, luminescence; COUP transcription factor 2 (Homo sapiens), P24468; HEK293T NGFI-A luciferase reporter; inhibition, % at 8.6 µM; actives 0.7% (n = 370,000);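 active = inhibition above a per-plate cutoff, mean inhibition of test wells between control levels plus 3 SD, cut at about 38% in these data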;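 note: cells cotransfected with COUP-TFII expression vector driving the NGFI-A reporter; 0% = median of COUP-TF2 test wells and 100% = reporter-only cells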
NR2E3 ag conf: NR2E3 agonist confirmation in cells, cell-based, luminescence, CHO-S two-hybrid. shares compounds with NR2E3 ag-1. actives 51% (n = 2,300). inhibition, % at 3.98 µM. CHO-S mammalian two-hybrid NR2E3-NCOR, luciferase luminescence;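 active = average inhibition above a cutoff equal to the mean inhibition of all tested compounds plus one SD, cut at about 70% in these data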;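 note: 0% = DMSO in NR2E3 cells and 100% = DMSO in cells lacking NR2E3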
VP16 counter: GAL4-VP16 reporter modulators, confirmation, counter-screen for NR2E3 agonist project, cell-based, luminescence, CHO-S, high throughput | shares compounds with NR2E3 ag-1 | CHO-S GAL4-VP16 luciferase reporter | inhibition, % at 3.98 µM | actives 29% (n = 2,300) | AID 624379, 2012;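 active = mean inhibition above a cutoff equal to the average over all tested compounds plus one standard deviation, cut at about 70% in these data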;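 note: luciferase from a UAS reporter driven by GAL4-VP16 transactivation; 0% = DMSO with VP16-transfected cells and 100% = DMSO with cells lacking VP16; higher means less reporter light so more repression of VP16 activity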
Starred values were filed as active, the others as inactive.

Results for c1ccc2c(c1)OCC(CNCC1COc3ccccc3O1)O2 (centres undefined) ?
NR2E3 ag-1: -8; GalR3 antag: -10; NR2E3 ag-2: 0; SMARCA2 act: 0; COUP-TFII inh: -13

How did O=C(CCc1ccccc1)N[C@H]1[C@H](OCc2ccccc2)CCC[C@@]12C(=O)N(Cc1ccccc1)c1ccc(-c3ccsc3)cc12 do in these assays?
SMARCA2 act: -4; COUP-TFII inh: 6

How did COc1cc(/C=N/n2nnnc2N)ccc1OCC(N)=O do in these assays?
NR2E3 ag-1: -20; NR2E3 ag-2: 1

How did CCc1ccc(CN(C)C(=O)c2cc(COc3ccc(-n4cncn4)cc3)on2)cc1 do in these assays?
NR2E3 ag-1: 80*; GalR3 antag: -3; NR2E3 ag-2: 2; SMARCA2 act: -1; COUP-TFII inh: 15; NR2E3 ag conf: 43; VP16 counter: 44

Results for CCCCc1ccc(-c2noc(CCC(=O)NCC)n2)cc1 ?
COUP-TFII inh: 31

Results for Cc1ccc(/C=N\NC(=O)CN2CCN(S(=O)(=O)c3ccc(Br)cc3)CC2)s1 ?
SMARCA2 act: 0; COUP-TFII inh: 4

What do the screens show for `COC(=O)[C@]12CCCCC=C1N(Cc1ccc(OC)cc1)C(=O)[C@@H]2CC(=O)N1CCOCC1`?
SMARCA2 act: -1; COUP-TFII inh: -41

How did CCCCn1c2ccc(F)cc2c2nnc(SCCN3CCOCC3)nc21 do in these assays?
NR2E3 ag-1: -9; GalR3 antag: -12; SMARCA2 act: 3; COUP-TFII inh: -6

How did COc1ccc(-c2csc(-c3ccccc3)n2)c(OC)c1 do in these assays?
NR2E3 ag-1: -145; GalR3 antag: -2; NR2E3 ag-2: 2; SMARCA2 act: 3; COUP-TFII inh: -43

What do the screens show for `CCC[C@H]1[C@@H](NC(=O)c2cccc(C(F)(F)F)c2)CC[C@@]23CCCN2C(=O)CCC[C@@H]13`?
COUP-TFII inh: -2

What do the screens show for `CCC[C@H]1[C@@H](OC(=O)NCc2ccc(C)o2)CC[C@@]23CCCN2C(=O)CCC[C@@H]13`?
COUP-TFII inh: 3

How did O=C(Nc1cccc(S(=O)(=O)Nc2ccc(Cl)cc2)c1)c1ccc(Cl)nc1 do in these assays?
NR2E3 ag-1: 74*; GalR3 antag: 73*; NR2E3 ag-2: 7; SMARCA2 act: -4; COUP-TFII inh: 82*; NR2E3 ag conf: 59; VP16 counter: 76*

How did CCc1c(C)nc(SC/C=C/c2ccccc2)[nH]c1=O do in these assays?
NR2E3 ag-1: 83*; NR2E3 ag-2: -1; NR2E3 ag conf: 41; VP16 counter: 43

What do the screens show for `C#CCCN([C@H](C(=O)OC)C(C)CC)S(=O)(=O)c1ccccc1Br` (some centres undefined)?
SMARCA2 act: -3; COUP-TFII inh: 4

How did C=CCn1c(SCC(=O)OC(C)C)nnc1-c1ccc(C)cc1 do in these assays?
SMARCA2 act: -2; COUP-TFII inh: -24
